From ChEMBL document CHEMBL1147714, “1,3,5-Trisubstituted aryls as highly selective PPARdelta agonists” (Bioorg Med Chem Lett, 2006)

What was measured:
[1] = target: T1, Peroxisome proliferator-activated receptor alpha (Homo sapiens, UniProt Q07869); test: Effect on human PPARalpha transactivation in 293T cells; assay type: functional, cell-based
T1 sequence (Q07869 whole entry): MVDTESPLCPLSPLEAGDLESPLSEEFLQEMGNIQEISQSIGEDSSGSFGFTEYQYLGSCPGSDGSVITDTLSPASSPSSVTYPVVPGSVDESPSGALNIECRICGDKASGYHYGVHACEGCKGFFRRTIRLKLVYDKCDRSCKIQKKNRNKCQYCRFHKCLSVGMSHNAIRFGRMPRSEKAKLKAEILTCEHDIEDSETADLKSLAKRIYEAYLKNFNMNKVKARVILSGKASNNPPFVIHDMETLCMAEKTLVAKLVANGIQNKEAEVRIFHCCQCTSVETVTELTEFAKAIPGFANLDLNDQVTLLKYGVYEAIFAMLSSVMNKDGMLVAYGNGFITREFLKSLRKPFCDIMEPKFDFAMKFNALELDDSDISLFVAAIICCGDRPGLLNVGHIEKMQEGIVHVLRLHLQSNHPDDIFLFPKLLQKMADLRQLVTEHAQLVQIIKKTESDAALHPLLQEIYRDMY
In short: (§1)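 293T cells transfected for 6 h (Fugene6) with a GAL4 DNA-binding domain–PPAR ligand-binding domain fusion plasmid and pG5-Luc reporter (5 GAL4-binding sites, TATA box, firefly luciferase). Compounds were then added at 1× final concentration in 1% DMSO for 18-20 h at 37 °C. Cells were lysed with Britelite for luciferase read-out.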

[2] = target: T2, Peroxisome proliferator-activated receptor delta (Homo sapiens, UniProt Q03181); test: Effect on human PPARdelta transactivation in 293T cells; assay type: functional, cell-based
T2 sequence (Q03181 whole entry): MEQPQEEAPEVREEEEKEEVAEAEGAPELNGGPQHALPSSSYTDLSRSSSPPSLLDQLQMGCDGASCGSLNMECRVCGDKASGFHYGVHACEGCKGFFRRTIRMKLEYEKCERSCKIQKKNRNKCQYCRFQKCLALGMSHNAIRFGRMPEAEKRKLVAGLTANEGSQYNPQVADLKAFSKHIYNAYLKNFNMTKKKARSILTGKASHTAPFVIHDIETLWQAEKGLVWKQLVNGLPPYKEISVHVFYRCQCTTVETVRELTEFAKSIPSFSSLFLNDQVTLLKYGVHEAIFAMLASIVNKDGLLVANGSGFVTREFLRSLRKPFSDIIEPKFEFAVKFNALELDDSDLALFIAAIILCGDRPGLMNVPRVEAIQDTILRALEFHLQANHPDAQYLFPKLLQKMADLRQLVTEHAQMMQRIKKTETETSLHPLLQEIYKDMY

[3] = target: T3, Peroxisome proliferator-activated receptor gamma (Homo sapiens, UniProt P37231); test: Effect on human PPARgamma transactivation in 293T cells; assay type: functional, cell-based
T3 sequence (P37231 whole entry): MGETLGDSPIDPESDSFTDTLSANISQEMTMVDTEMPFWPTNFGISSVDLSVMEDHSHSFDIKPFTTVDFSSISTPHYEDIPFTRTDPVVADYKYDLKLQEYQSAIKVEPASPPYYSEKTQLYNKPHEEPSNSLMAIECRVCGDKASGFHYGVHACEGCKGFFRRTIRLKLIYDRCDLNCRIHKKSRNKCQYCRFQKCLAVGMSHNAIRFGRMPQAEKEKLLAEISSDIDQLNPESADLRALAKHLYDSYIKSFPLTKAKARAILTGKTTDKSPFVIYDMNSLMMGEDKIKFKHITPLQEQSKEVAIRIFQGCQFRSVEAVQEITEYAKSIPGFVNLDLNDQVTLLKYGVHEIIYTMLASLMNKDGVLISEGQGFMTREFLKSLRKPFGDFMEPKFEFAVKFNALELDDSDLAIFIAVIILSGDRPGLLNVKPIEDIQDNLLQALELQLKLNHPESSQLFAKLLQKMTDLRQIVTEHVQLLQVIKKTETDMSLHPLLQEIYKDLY

Liver microsomes [4] = test: Stability in human liver microsome; assay type: ADME
[5] = Half life in mouse at 10 mg/kg, po; assay type: ADME, organism-based; design: dose 10 mg/kg, route oral; conditions: in vivo
In short: (§2)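 Mice received a single oral dose of 10 mpk, given as a suspension in 0.5% CMC. Bioavailability, Cmax and half-life were obtained from this pharmacokinetic study.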

Mus musculus = organism: Mus musculus; test: Stability in mouse liver microsome; assay type: ADME
[6] = Cmax in mouse at 10 mg/kg, po; assay type: ADME, organism-based; design: dose 10 mg/kg, route oral; conditions: in vivo; in short: as §2
[7] = Bioavailability in mouse at 10 mg/kg, po; assay type: ADME, organism-based; conditions: in vivo; in short: as §2
Liver microsomes [8] = test: Stability in rat liver microsome; assay type: ADME
[9] = target: T4, Peroxisome proliferator-activated receptor gamma (Homo sapiens) (UniProt P37231); test: Effect on human PPARgamma transactivation in 293T cells relative to rosiglitazone; assay type: functional, cell-based; in short: as §1
T4 sequence (whole entry): T3 sequence (P37231 whole entry)

Row | Compound | EC50 [1] | EC50 [2] | EC50 [3] | other results
1 | Cc1cc(OCc2cc(-c3ccc(C(F)(F)F)cc3)cc(-c3ccc(C(F)(F)F)cc3)c2)ccc1OCC(=O)O | > 10000 nM | 10 nM | > 10000 nM | Stability (Liver microsomes [4]): Stable; half-life [5]: 3 h; Stability (Mus musculus): Stable; Cmax [6]: > 4 µM; bioavailability [7]: > 50%; Stability (Liver microsomes [8]): Stable
2 | Cc1cc(OCc2nc(-c3ccc(C(F)(F)F)cc3)cc(-c3ccc(C(F)(F)F)cc3)n2)ccc1OCC(=O)O | > 10000 nM | 40 nM | > 10000 nM | –
3 | Cc1cc(OCc2cc(-c3ccc(C(F)(F)F)cc3)nc(-c3ccc(C(F)(F)F)cc3)n2)ccc1OCC(=O)O | > 10000 nM | 30 nM | > 10000 nM | –
4 | Cc1cc(SCc2cc(-c3ccc(C(F)(F)F)cc3)cc(-c3ccc(C(F)(F)F)cc3)c2)ccc1OCC(=O)O | > 10000 nM | 30 nM | > 10000 nM | –
5 | CC(C)(Oc1ccc(OCc2cc(-c3ccc(C(F)(F)F)cc3)cc(-c3ccc(C(F)(F)F)cc3)c2)cc1)C(=O)O | 730 nM | 50 nM | 370 nM | –
6 | Cc1cc(OCc2cc(-c3ccc(-c4ccccc4)cc3)cc(-c3ccc(C(F)(F)F)cc3)c2)ccc1OCC(=O)O | > 10000 nM | 60 nM | > 10000 nM | –
7 | Cc1cc(OCc2cc(-c3ccc(OC(F)(F)F)cc3)nc(-c3ccc(OC(F)(F)F)cc3)n2)ccc1OCC(=O)O | > 10000 nM | 40 nM | > 10000 nM | Stability (Liver microsomes [4]): Stable; half-life [5]: 3 h; Stability (Mus musculus): Stable; Cmax [6]: > 4 µM; bioavailability [7]: > 50%; Stability (Liver microsomes [8]): Stable
8 | Cc1ccc(-c2cc(COc3ccc(OCC(=O)O)c(C)c3)cc(-c3ccc(C(F)(F)F)cc3)c2)cc1 | > 10000 nM | 70 nM | > 10000 nM | –
9 | Cc1cc(OCc2cc(-c3ccccc3)cc(-c3ccccc3)c2)ccc1OCC(=O)O | > 10000 nM | 560 nM | 740 nM | Efficacy [9]: 30%
10 | O=C(O)COc1ccc(OCc2cc(-c3ccccc3)cc(-c3ccccc3)c2)cc1 | > 10000 nM | 970 nM | 1200 nM | –
11 | Cc1cc(OCc2cc(-c3ccc(N(C)C)cc3)cc(-c3ccc(N(C)C)cc3)c2)ccc1OCC(=O)O | > 10000 nM | 490 nM | > 10000 nM | –
12 | Cc1cc(OCc2ccc(-c3ccc(OC(F)(F)F)cc3)c(-c3ccc(OC(F)(F)F)cc3)c2)ccc1OCC(=O)O | > 10000 nM | > 10000 nM | > 10000 nM | –
13 | Cc1cc(OCc2cc(-c3ccc(OC(F)(F)F)cc3)cc(-c3ccc(OC(F)(F)F)cc3)c2)ccc1OCC(=O)O | > 10000 nM | 30 nM | > 10000 nM | –
14 | COc1ccc(-c2cc(-c3ccc(OC)cc3)nc(COc3ccc(OCC(=O)O)c(C)c3)n2)cc1 | > 10000 nM | 110 nM | > 10000 nM | –

Continued, in another order:

Row | EC50 [1] | EC50 [2] | EC50 [3] | Compound | other results
15 | > 10000 nM | > 10000 nM | > 10000 nM | Cc1cc(OCc2ccc(-c3ccc(C(F)(F)F)cc3)c(-c3ccc(C(F)(F)F)cc3)n2)ccc1OCC(=O)O | –
16 | > 10000 nM | 70 nM | > 10000 nM | COc1ccc(-c2cc(COc3ccc(OCC(=O)O)c(C)c3)cc(-c3ccc(C(F)(F)F)cc3)c2)cc1 | –
17 | > 10000 nM | 90 nM | > 10000 nM | Cc1cc(OCc2nc(-c3ccc(OC(F)(F)F)cc3)cc(-c3ccc(OC(F)(F)F)cc3)n2)ccc1OCC(=O)O | –
18 | 1640 nM | 110 nM | > 10000 nM | O=C(O)COc1ccc(OCc2cc(-c3ccc(C(F)(F)F)cc3)cc(-c3ccc(C(F)(F)F)cc3)c2)cc1 | –
19 | > 10000 nM | 210 nM | > 10000 nM | COc1ccc(-c2cc(COc3ccc(OCC(=O)O)c(C)c3)nc(-c3ccc(OC)cc3)n2)cc1 | –
20 | > 10000 nM | 160 nM | > 10000 nM | O=C(O)Cc1ccc(SCc2cc(-c3ccc(C(F)(F)F)cc3)cc(-c3ccc(C(F)(F)F)cc3)c2)c(Cl)c1 | –
21 | 3330 nM | 70 nM | > 10000 nM | Cc1cc(OCC(=O)O)ccc1OCc1cc(-c2ccc(C(F)(F)F)cc2)cc(-c2ccc(C(F)(F)F)cc2)c1 | –
22 | > 10000 nM | 540 nM | > 10000 nM | O=C(O)Cc1ccc(OCc2cc(-c3ccc(C(F)(F)F)cc3)cc(-c3ccc(C(F)(F)F)cc3)c2)c(Cl)c1 | –
23 | > 10000 nM | 350 nM | > 10000 nM | COc1ccc(-c2cc(COc3ccc(OCC(=O)O)c(C)c3)cc(-c3ccc(OC)cc3)c2)cc1 | –
24 | > 10000 nM | 60 nM | > 10000 nM | Cc1cc(OCc2cc(-c3ccc(OC(F)(F)F)cc3)cc(-c3ccc(C(F)(F)F)cc3)c2)ccc1OCC(=O)O | –
25 | > 10000 nM | > 10000 nM | > 10000 nM | COc1ccc(-c2ccc(COc3ccc(OCC(=O)O)c(C)c3)cc2-c2ccc(OC)cc2)cc1 | –
26 | > 10000 nM | 110 nM | > 10000 nM | Cc1cc(OCc2cc(-c3ccc(Cl)cc3)cc(-c3ccc(Cl)cc3)c2)ccc1OCC(=O)O | –
27 | > 10000 nM | 560 nM | > 10000 nM | Cc1cc(OCc2cc(-c3ccc(C(F)(F)F)cc3)cc(-c3cccc(C(F)(F)F)c3)c2)ccc1OCC(=O)O | –
